Assay [1] concerns Mus musculus. The assay can be described thus: In vivo induction of hypothermia in mice following 150 mg/Kg i.p. The assay is classed as functional.
For assay [2], the system named is Mus musculus. Briefly: Inhibition of t-BHP (tert-butyl-hydro-peroxide) induced toxicity in mice following 150 mg/Kg i.p. The format is functional. The procedure, abridged:
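Male NMRI mice (30–35 g) pretreated ip with 150 mg/kg in 0.2 mL saline/Tween, 30 min before icv injection of 70% t-BHP (22 mg/kg/μl). Lethality checked at 1, 2, 5, 24 h; value is percentage survival at 2 h versus t-BHP-only group; n = 10 per group.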

As for `CC(C)(C)/[N+]([O-])=C/c1ccccc1`, the Hypothermic effect with Mus musculus [1] was determined as 0.9 °C. Further, in the assay with Mus musculus [2], the Neuroprotection is on record as 57%.
The corresponding values for `Cn1c(/C=[N+](\[O-])C(C)(C)C)cnc1-c1ccccc1` are 0.69 °C and 0%.
`CC(C)(C)/[N+]([O-])=C/c1c[nH]c(-c2ccoc2)n1` showed a Hypothermic effect with Mus musculus [1] of 0.78 °C. For the same compound, the Neuroprotection in the assay on Mus musculus [2] is listed as 30%.
The corresponding values for `CC(C)(C)/[N+]([O-])=C/c1nc(-c2ccccc2)c[nH]1` are 1.42 degrees C and 0%.
The corresponding values for `CC(C)(C)/[N+]([O-])=C/c1c[nH]c(-c2ccsc2)n1` are 0.48 °C and 40%.
The compound `CC(C)(C)/[N+]([O-])=C/c1c[nH]c(-c2c[nH]cn2)n1` showed a Hypothermic effect in the assay with Mus musculus [1] of 0.13 °C. The compound further gave a Neuroprotection with Mus musculus [2] of 0%.
On the same counts, the results for `CC(C)(C)/[N+]([O-])=C/c1c[nH]c(-c2ccco2)n1` are 0.72 °C and 15%.
In the assay on Mus musculus [1], `Cn1cc(/C=[N+](\[O-])C(C)(C)C)nc1-c1ccccc1` registered a Hypothermic effect of 0.3 °C. Moreover, in the assay with Mus musculus [2], the Neuroprotection is recorded as 50%.
Compound `CC(C)(C)/[N+]([O-])=C/c1c[nH]c(-c2ccc(F)cc2)n1` came in with a Hypothermic effect in the assay with Mus musculus [1] of 2.01 °C. This compound came in with a Neuroprotection in the assay with Mus musculus [2] of 67%.
The corresponding values for `CC(C)(C)/[N+]([O-])=C/c1c[nH]c(-c2cccc3ccccc23)n1` are 0.52 °C and 75%.
On the same counts, the results for `CC(C)(C)/[N+]([O-])=C/c1c[nH]c(-c2ccc3ccccc3c2)n1` are 1.62 °C and 94%.
On the same counts, the results for `CC(C)(C)/[N+]([O-])=C/c1c[nH]c(-c2ccc(C(F)(F)F)cc2)n1` are 2.16 °C and 80%.
In turn, `CC(C)(C)/[N+]([O-])=C/c1c[nH]c(-c2ccccc2)n1` returned a Hypothermic effect in the assay with Mus musculus [1] of 0.33 °C. The Neuroprotection in the assay with Mus musculus [2] worked out at 78%.
Compound `CC(C)(C)/[N+]([O-])=C/c1c[nH]c(-c2cccc(Cl)c2)n1` came in with a Hypothermic effect in the assay on Mus musculus [1] of 1.66 °C. In the assay on Mus musculus [2], this compound had a Neuroprotection of 89%.
On the same counts, the results for `Cc1ccc(-c2nc(/C=[N+](\[O-])C(C)(C)C)c[nH]2)cc1` are 1.24 °C and 66%.
The corresponding values for `CC(C)(C)/[N+]([O-])=C/c1c[nH]c(-c2ccc(Cl)cc2)n1` are 1.32 °C and 89%.
`CC(C)(C)/[N+]([O-])=C/c1c[nH]c(-c2ccc([N+](=O)[O-])cc2)n1` gave a Hypothermic effect in the assay with Mus musculus [1] of 1.89 °C. In the assay on Mus musculus [2], this compound returned a Neuroprotection of 93%.
`CC(C)(C)/[N+]([O-])=C/c1c[nH]c(-c2cccnc2)n1` gave a Hypothermic effect with Mus musculus [1] of 0.75 °C. In addition, in the assay with Mus musculus [2], the Neuroprotection amounted to 0%.
The corresponding values for `CC(C)(C)/[N+]([O-])=C/c1c[nH]c(-c2nccs2)n1` are 0.38 °C and 0%.
For `CC(C)(C)/[N+]([O-])=C/c1c[nH]c(-c2ccccn2)n1`, in the assay with Mus musculus [1], the Hypothermic effect came out at 0.36 °C. In the assay on Mus musculus [2], this compound registered a Neuroprotection of 0%.
For `CC(C)(C)/[N+]([O-])=C/c1c[nH]c(-c2ccccc2Cl)n1`, in the assay with Mus musculus [1], the Hypothermic effect was determined as 1.91 °C. Further, the Neuroprotection in the assay with Mus musculus [2] amounted to 71%.
On the same counts, the results for `COc1ccc(-c2nc(/C=[N+](\[O-])C(C)(C)C)c[nH]2)cc1` are 0.53 degrees C and 53%.
The corresponding values for `CC(C)(C)/[N+]([O-])=C/c1c[nH]c(-c2ccncc2)n1` are 0.49 °C and 24%.

(Values after ChEMBL document CHEMBL1133728, “Synthesis, structure, and neuroprotective properties of novel imidazolyl nitrones” (J Med Chem, 2000).)
